# BindingDB's records for doi:10.1021/jm9811256 (Academy of Sciences of The Czech Republic, 1999)
# Key:
# [1] = Inhibition of herpes simplex virus type 1 thymidine kinase (HSV-1 TK-) B2006 strain
# [2] = Inhibitory activity against varicella zoster virus thymidine kinase (VZV TK+) YS strain
# [3] = Inhibitory activity against varicella zoster virus thymidine kinase (VZV TK+) OKA strain
# [4] = Inhibitory activity against varicella zoster virus thymidine kinase (VZV TK-) 07/1 strain
# [5] = Inhibitory activity against herpes simplex virus type 1 (HSV-1) thymidine kinase (TK) VMW 1837 strain
# Thymidine kinase [6] = target: T1, Thymidine kinase (Human herpesvirus 3, UniProt Q6QCL9); assay: Inhibitory activity against varicella zoster virus thymidine kinase (VZV TK+) YS strain
# T1 sequence (Q6QCL9 whole entry): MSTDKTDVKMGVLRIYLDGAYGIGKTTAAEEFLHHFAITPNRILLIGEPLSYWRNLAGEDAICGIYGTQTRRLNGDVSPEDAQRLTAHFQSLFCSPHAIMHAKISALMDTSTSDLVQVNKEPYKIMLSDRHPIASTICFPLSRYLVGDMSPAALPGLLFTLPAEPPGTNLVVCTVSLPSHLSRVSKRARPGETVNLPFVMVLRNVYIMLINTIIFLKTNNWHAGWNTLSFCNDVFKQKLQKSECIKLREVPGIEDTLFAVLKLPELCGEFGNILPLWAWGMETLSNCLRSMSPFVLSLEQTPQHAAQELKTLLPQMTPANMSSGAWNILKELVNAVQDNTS
# In short: (§1)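 HEL cell cultures were grown to confluence and infected with 100 CCID50 of VZV. After a 1 h adsorption period, unbound virus was removed and compound was added at serial concentrations (400, 200, 100, ... μg/mL). Cytopathic effect was read when untreated virus controls reached full cytopathicity.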
# [7] = Inhibition of varicella zoster virus thymidine kinase (VZV TK+) YS/R strain
# Thymidine kinase [8] = target: T1, Thymidine kinase; assay: Inhibitory activity against varicella zoster virus thymidine kinase (VZV TK+) OKA strain
# In short: as §1
SMILES,EC50 [1],EC50 [2],EC50 [3],EC50 [4],EC50 [5],EC50 (Thymidine kinase [6]),EC50 [7],EC50 (Thymidine kinase [8])
CC(C)CCCCCOP(=O)(COCCn1cnc2c(Cl)nc(N)nc21)OCCCCCC(C)C,> 30 µM,> 3.75 µM,> 3.75 µM,> 3.75 µM,> 30 µM,,,
Nc1ccn(CCOCP(=O)(O)O)c(=O)c1,,261 µM,> 402 µM,302 µM,,,,
CC(C)OP(=O)(COCCn1c(Br)nc2c(N)nc(N)nc21)OC(C)C,> 886 µM,> 110 µM,57.6 µM,> 110 µM,> 886 µM,,,
CC(C)OP(=O)(COCCn1cnc2c(Cl)nc(N)nc21)OC(C)C,,25.5 µM,33.1 µM,22.9 µM,,,,
CSc1ncnc2c1ncn2CCOCP(=O)(O)O,,> 1310 µM,164 µM,> 1310 µM,,,,
Nc1cc2c(ncn2CCOCP(=O)(O)O)c(N)n1,1390 µM,> 17.4 µM,> 17.4 µM,> 17.4 µM,243 µM,,,
O=P(O)(O)COCCn1cnc2c(S)ncnc21,> 1370 µM,> 172 µM,,> 172 µM,> 1370 µM,,,
Nc1cc(N)c2ncn(CCOCP(=O)(O)O)c2n1,522 µM,> 174 µM,> 174 µM,> 174 µM,243 µM,,,
Nc1nnc(N)c2c1ncn2CCOCP(=O)(O)O,> 693 µM,> 173 µM,> 173 µM,> 173 µM,1040 µM,,,
Nc1nc(N)c2nc(Br)n(CCOCP(=O)(O)O)c2n1,54.4 µM,22.8 µM,8.71 µM,16.3 µM,54.4 µM,,,
Cc1nc(N)nc2c1ncn2CCOCP(=O)(O)O,522 µM,> 174 µM,> 174 µM,> 174 µM,696 µM,,,
Nc1cc2c(ncn2CCOCP(=O)(O)O)c(O)n1,24.2 µM,,2.56 µM,3.22 µM,6.93 µM,5.55 µM,1.76 µM,
Nc1ccnc2c1ncn2CCOCP(=O)(O)O,734 µM,734 µM,> 1460 µM,1100 µM,551 µM,,,
CC(C)OP(=O)(COCCn1ncc(N)nc1=O)OC(C)C,,290 µM,> 299 µM,239 µM,,,,
CC(C)OP(=O)(COCCn1cnc2c(S)ncnc21)OC(C)C,> 1060 µM,> 133 µM,> 133 µM,> 133 µM,> 1060 µM,,,
CC(C)OP(=O)(COCCn1cnc2c(O)nc(N)nc21)OC(C)C,642 µM,37.4 µM,53.5 µM,83 µM,642 µM,,,
CC(C)OP(=O)(COCCn1cnc2c(N)nc(N)nc21)OC(C)C,644 µM,96.6 µM,> 134 µM,> 134 µM,214 µM,,,
CCOP(=O)(O)COCCn1cnc2c(O)nc(N)nc21,12.6 µM,0.0315 µM,0.0252 µM,0.0126 µM,6.3 µM,,,
Nc1nc(N)c2ncn(CCOCP(=O)(O)O)c2n1 [PMEDAP],,6.93 µM,3.46 µM,8.67 µM,6.93 µM,,,
Nc1nc(=O)n(CCOCP(=O)(O)O)cc1Br,914 µM,15.2 µM,18.2 µM,9.14 µM,60.9 µM,,,
Nc1nc(=O)ccn1CCOCP(=O)(O)O,,160 µM,> 401 µM,> 401 µM,,,,
Nc1ncc2ncn(CCOCP(=O)(O)O)c2n1,,102 µM,219 µM,98.8 µM,256 µM,,,
Nc1nc(Cl)c2ncn(CCOCP(=O)(O)O)c2n1,0.487 µM,0.227 µM,0.0195 µM,0.065 µM,0.747 µM,,,
CCOP(=O)(O)COCCn1cnc2c(N)nc(N)nc21,632 µM,15.8 µM,12.6 µM,6.32 µM,474 µM,,,
CC(C)CCCCCOP(=O)(COCCn1cnc2c(N)nc(N)nc21)OCCCCCC(C)C,> 31.2 µM,6.24 µM,> 9.75 µM,> 39 µM,> 31.2 µM,,,
Nc1nc(O)c2c(ncn2CCOCP(=O)(O)O)n1,> 691 µM,> 172 µM,152 µM,,> 691 µM,,,
Nc1nc(S)c2c(ncn2CCOCP(=O)(O)O)n1,> 327 µM,98.2 µM,121 µM,65.5 µM,65.5 µM,,,

SMILES,EC50 [1],EC50 [2],EC50 [3],EC50 [4],EC50 [5],EC50 (Thymidine kinase [6]),EC50 [7],EC50 (Thymidine kinase [8])
CC(C)OP(=O)(O)COCCn1cnc2c(N)ncnc21,> 1260 µM,> 158 µM,> 158 µM,> 158 µM,951 µM,,,
CC(C)OP(=O)(COCCn1c(Br)nc2c(O)nc(N)nc21)OC(C)C,> 884 µM,> 110 µM,> 110 µM,> 110 µM,530 µM,,,
CCOP(=O)(O)COCCn1cnc2c(N)ncnc21,497 µM,199 µM,132 µM,149 µM,497 µM,,,
Nc1ncnc2c1ccn2CCOCP(=O)(O)O,1100 µM,73.4 µM,183 µM,,551 µM,,,
Nc1nc(Cl)nc2c1ncn2CCOCP(=O)(O)O,,104 µM,130 µM,61.7 µM,,,,
CC(C)OP(=O)(COCCn1cnc2c(N)nc(Cl)nc21)OC(C)C,,9.44 µM,1.27 µM,,,,,
Nc1ncnc2c1nc(Br)n2CCOCP(=O)(O)O,,> 142 µM,> 142 µM,> 142 µM,,,,
CC(C)CCCCCOP(=O)(COCCn1cnc2c(O)nc(N)nc21)OCCCCCC(C)C,> 155 µM,8.17 µM,,35 µM,> 155 µM,,,21.4 µM
Nc1cccc2c1ncn2CCOCP(=O)(O)O,> 1470 µM,> 184 µM,> 184 µM,> 184 µM,> 1470 µM,,,
CC(C)OP(=O)(COCCn1cnc2nc(N)nc(O)c21)OC(C)C,> 535 µM,> 133 µM,> 133 µM,,> 535 µM,,,
CC(C)CCCCCOP(=O)(COCCn1cnc2nc(N)nc(Cl)c21)OCCCCCC(C)C,> 30 µM,> 9.39 µM,> 9.39 µM,> 9.39 µM,> 30 µM,,,
Nc1nc(O)c2nc(Br)n(CCOCP(=O)(O)O)c2n1,> 1080 µM,48.9 µM,10.8 µM,76 µM,130 µM,,,
CC(C)CCCCCOP(=O)(O)COCCn1cnc2c(O)nc(N)nc21,597 µM,32.3 µM,3.98 µM,87.1 µM,597 µM,,,
Nc1nc(O)nc2c1ncn2CCOCP(=O)(O)O,> 1380 µM,> 172 µM,> 172 µM,> 172 µM,> 1380 µM,,,
Nc1nccc2c1ncn2CCOCP(=O)(O)O,,367 µM,183 µM,257 µM,,,,
CC(C)CCCCCOP(=O)(COCCn1cnc2nc(N)nc(O)c21)OCCCCCC(C)C,> 31.1 µM,58.4 µM,62.3 µM,50.6 µM,> 31.1 µM,,,
CC(C)OP(=O)(COCCn1cnc2c(N)ncnc21)OC(C)C,> 1110 µM,111 µM,19.5 µM,55.9 µM,> 1110 µM,,,
CC(C)OP(=O)(O)COCCn1cnc2c(O)nc(N)nc21,17.2 µM,0.0302 µM,0.0121 µM,0.0151 µM,17.2 µM,,,
Nc1nccc(OCCOCP(=O)(O)O)n1,,> 401 µM,> 401 µM,> 401 µM,> 802 µM,,,
Nc1nc(F)nc2c1ncn2CCOCP(=O)(O)O,68.6 µM,99.5 µM,85.8 µM,113 µM,240 µM,,,
CC(C)CCCCCOP(=O)(COCCn1cnc2c(N)ncnc21)OCCCCCC(C)C,> 6.43 µM,4.01 µM,4.82 µM,6.63 µM,> 6.43 µM,,,
Nc1ccn(CCOCP(=O)(O)O)c(=O)n1,,1600 µM,602 µM,602 µM,401 µM,,,
Nc1cnn(CCOCP(=O)(O)O)c(=O)n1,,> 399 µM,> 399 µM,> 399 µM,,,,
Nc1cc2ncn(CCOCP(=O)(O)O)c2c(O)n1,> 693 µM,,,,> 693 µM,,,
NC1=NC2N=CC=NC2C(=O)N1CCOCP(=O)(O)O (centres undefined),230 µM,115 µM,26.3 µM,98.9 µM,230 µM,,,
CC(C)OP(=O)(O)COCCn1cnc2c(N)nc(N)nc21,> 1210 µM,> 151 µM,96.8 µM,> 151 µM,> 1210 µM,,,
